In ChEMBL document CHEMBL1124982, “Chemistry and structure-activity relationships of C-17 unsaturated 18-cycloalkyl and cycloalkenyl analogues of enisoprost. Identification of a promising new antiulcer prostaglandin” (1990) one finds ED50 data, which are given here for eight molecules.

One test has as its system Rattus norvegicus. As to the kind of experiment: Tested for diarrheal side effects in rats by intragastric administration. The class given is functional. The settings on record: po. In outline: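 Adult male Charles River rats (210–230 g), individually housed, fasted 24 h with water ad libitum. Logarithmically graded prostaglandin doses given orally, N = 6–12 per group. Diarrhea scored all-or-none for 8 h after dosing. ED50 and 95% confidence intervals by logistic regression.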

A further test has as its system Canis familiaris. As to the kind of experiment: Tested for gastric antisecretory activity in dogs by intrapouch administration. The class given is functional. The note with it: Canis lupus familiaris, Stomach. In outline: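 Adult female beagles (6–11 kg) with Pavlov pouches; after a 30-min basal collection, drug given into the pouch via Thomas cannula in pH 7.4 isoosmotic phosphate buffer with up to 20% ethanol. Fed 10–12 oz canned food 30 min later. Gastric juice collected at 30-min intervals for 4 h; acid output = volume × acidity. Percent reduction from control over 2–5 doses, 2–7 dogs/dose. ED50 by linear regression, 95% limits by Fieller's method.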

For orientation: ED50 means the midpoint of the dose-response relation.

As to `COC(=O)CC/C=C\CC[C@H]1C(=O)C[C@@H](O)[C@@H]1/C=C/C[C@@](C)(O)/C=C/C1=CCCCC1`, the ED50 with Rattus norvegicus is more than 3160 µg/kg; with Canis familiaris, 0.3 µg/kg.
In the case of `COC(=O)CC/C=C\CC[C@H]1C(=O)C[C@@H](O)[C@@H]1/C=C/C[C@@](C)(O)C#CC1=CCCC1`, the ED50 in the test on Rattus norvegicus is more than 3160 µg/kg; with Canis familiaris, 2.8 µg/kg.
Consider `COC(=O)CC/C=C\CC[C@H]1C(=O)C[C@@H](O)[C@@H]1/C=C/C[C@@](C)(O)/C=C/C1=CCCC1`, for which the ED50 with Rattus norvegicus was more than 3160 µg/kg; with Canis familiaris, 0.02 µg/kg.
For the molecule `COC(=O)CC/C=C\CC[C@H]1C(=O)C[C@@H](O)[C@@H]1/C=C/C[C@@](C)(O)/C=C/C1CC1`, the 50% effective dose (ED50) worked out at 402 µg/kg in the test on Rattus norvegicus and 0.1 µg/kg with Canis familiaris.
For the molecule `COC(=O)CC/C=C\CC[C@H]1C(=O)C[C@@H](O)[C@@H]1/C=C/CC(C)(O)CCC1=CCCC1` (stereo partly specified), the ED50 turned out to be 1180 µg/kg in the test with Rattus norvegicus and 0.1 µg/kg with Canis familiaris.
Take `COC(=O)CC/C=C\CC[C@H]1C(=O)C[C@@H](O)[C@@H]1/C=C/C[C@@](C)(O)/C=C/C1CCC1`: the figures for the median effective dose (ED50) with Rattus norvegicus and with Canis familiaris were 530 µg/kg and 0.05 µg/kg, respectively.
`COC(=O)CC/C=C\CC[C@H]1C(=O)C[C@@H](O)[C@@H]1/C=C/C[C@@](C)(O)/C=C/C1(C)CC1`: the ED50 with Rattus norvegicus worked out at 1340 µg/kg; in the test with Canis familiaris it was 0.02 µg/kg.
With `COC(=O)CC/C=C\CC[C@H]1C(=O)C[C@@H](O)[C@@H]1/C=C/C[C@@](C)(O)/C=C/C1CCCC1`, the 50% effective dose (ED50) was 1950 µg/kg in the test with Rattus norvegicus and 0.3 µg/kg with Canis familiaris.
